Results reported in ChEMBL document CHEMBL4330076, “Quinazolin-2,4-dione-Based Hydroxamic Acids as Selective Histone Deacetylase-6 Inhibitors for Treatment of Non-Small Cell Lung Cancer” (J Med Chem, 2019).
Active and inactive are the calls of the source. The rule behind the calls is not given here.

Legend:
Homo sapiens = organism: Homo sapiens; test: Selectivity ratio of IC50 for human full-length recombinant HDAC1 expressed in baculovirus infected Sf9 insect cells to IC50 for human full-length recombinant HDAC6 expressed in baculovirus infected Sf9 insect cells
[1] = system: Lewis lung carcinoma cell line; test: Cytotoxicity against mouse LL/2 cells at 0.8 uM after 72 hrs in presence of paclitaxel by crystal violet staining-based assay; type: functional, cell-based
[2] = system: Lewis lung carcinoma cell line; test: Induction of multi-nuclei formation in mouse LL/2 cells at 0.8 uM after 24 hrs in presence of paclitaxel by 4',6-diamidino-2-phenylindole staining-based assay; type: functional, cell-based
[3] = target: T1, Protein deacetylase HDAC6 (Mus musculus) (UniProt Q9Z2V5); test: Inhibition of HDAC6 in mouse LL/2 cells assessed as induction of alpha tubulin acetylation at 4 uM in presence of paclitaxel after 24 hrs by Western blot analysis relative to control; type: cell-based
T1 sequence (whole entry): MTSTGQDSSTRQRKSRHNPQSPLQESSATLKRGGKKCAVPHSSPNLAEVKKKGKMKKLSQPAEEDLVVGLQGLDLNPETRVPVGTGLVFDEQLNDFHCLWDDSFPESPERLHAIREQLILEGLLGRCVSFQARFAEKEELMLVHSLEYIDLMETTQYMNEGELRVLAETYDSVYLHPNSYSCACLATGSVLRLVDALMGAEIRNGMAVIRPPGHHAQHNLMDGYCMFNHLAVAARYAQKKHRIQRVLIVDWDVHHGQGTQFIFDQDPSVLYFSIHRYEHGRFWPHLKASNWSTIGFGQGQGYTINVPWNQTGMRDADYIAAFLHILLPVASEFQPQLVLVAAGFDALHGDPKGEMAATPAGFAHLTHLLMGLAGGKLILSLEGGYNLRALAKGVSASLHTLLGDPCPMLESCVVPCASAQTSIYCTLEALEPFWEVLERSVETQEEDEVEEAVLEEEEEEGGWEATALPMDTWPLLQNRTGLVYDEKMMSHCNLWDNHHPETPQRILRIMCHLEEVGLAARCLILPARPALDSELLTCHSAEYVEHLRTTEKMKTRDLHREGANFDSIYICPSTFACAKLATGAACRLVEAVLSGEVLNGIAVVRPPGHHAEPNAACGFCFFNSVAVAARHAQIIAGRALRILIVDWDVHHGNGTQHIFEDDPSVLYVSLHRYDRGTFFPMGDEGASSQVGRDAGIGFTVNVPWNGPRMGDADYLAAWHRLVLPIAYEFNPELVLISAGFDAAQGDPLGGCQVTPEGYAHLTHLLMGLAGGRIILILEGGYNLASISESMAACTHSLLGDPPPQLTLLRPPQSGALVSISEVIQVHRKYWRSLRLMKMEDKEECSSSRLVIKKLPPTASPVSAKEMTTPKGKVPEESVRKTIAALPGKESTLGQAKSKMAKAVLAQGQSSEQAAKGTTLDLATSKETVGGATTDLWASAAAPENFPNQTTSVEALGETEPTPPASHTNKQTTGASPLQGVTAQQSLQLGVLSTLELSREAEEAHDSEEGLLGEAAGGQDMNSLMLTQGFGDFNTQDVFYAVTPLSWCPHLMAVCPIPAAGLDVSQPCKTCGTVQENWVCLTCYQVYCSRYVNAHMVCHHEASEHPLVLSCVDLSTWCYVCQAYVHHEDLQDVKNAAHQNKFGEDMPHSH

[4] = target: T1, Protein deacetylase HDAC6 (Mus musculus); test: Inhibition of HDAC6 in mouse LL/2 cells assessed as induction of alpha tubulin acetylation at 0.8 uM in presence of paclitaxel after 24 hrs by Western blot analysis relative to control; type: cell-based
[5] = system: Lewis lung carcinoma cell line; test: Cytotoxicity against mouse LL/2 cells at 0 to 10 uM after 72 hrs in presence of paclitaxel by MTT assay relative to control; type: functional, cell-based
Procedure, shortened: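 Mouse LL/2 lung cancer cells cultured for 72 h with increasing inhibitor concentrations (0–10 μM) together with paclitaxel. Viability read by MTT. Combination assessed by the Chou-Talalay method as a combination index.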

[6] = system: Lewis lung carcinoma cell line; test: Antitumor activity against mouse LL/2 cells implanted in C57BL/6 mouse assessed as tumor growth inhibition at 20 mg/kg, po qd administered for 21 consecutive days; type: functional, organism-based
[7] = target: T1, Protein deacetylase HDAC6 (Mus musculus); test: Inhibition of HDAC6 in mouse LL/2 cells assessed as induction of alpha tubulin acetylation at 0.8 uM after 24 hrs by Western blot analysis relative to control; type: cell-based
[8] = target: T1, Protein deacetylase HDAC6 (Mus musculus); test: Inhibition of HDAC6 in mouse LL/2 cells assessed as reduction in PD-L1 expression at 2 to 10 uM after 24 hrs by Western blot analysis; type: cell-based
[9] = target: Histone deacetylase 1 (Homo sapiens) (UniProt Q13547); test: Inhibition of HDAC1 in human A549 cells assessed as effect on histone H3 acetylation level at 1 uM after 24 hrs by Western blot analysis; type: cell-based
Sequence of Histone deacetylase 1 (Homo sapiens) (Q13547 whole entry): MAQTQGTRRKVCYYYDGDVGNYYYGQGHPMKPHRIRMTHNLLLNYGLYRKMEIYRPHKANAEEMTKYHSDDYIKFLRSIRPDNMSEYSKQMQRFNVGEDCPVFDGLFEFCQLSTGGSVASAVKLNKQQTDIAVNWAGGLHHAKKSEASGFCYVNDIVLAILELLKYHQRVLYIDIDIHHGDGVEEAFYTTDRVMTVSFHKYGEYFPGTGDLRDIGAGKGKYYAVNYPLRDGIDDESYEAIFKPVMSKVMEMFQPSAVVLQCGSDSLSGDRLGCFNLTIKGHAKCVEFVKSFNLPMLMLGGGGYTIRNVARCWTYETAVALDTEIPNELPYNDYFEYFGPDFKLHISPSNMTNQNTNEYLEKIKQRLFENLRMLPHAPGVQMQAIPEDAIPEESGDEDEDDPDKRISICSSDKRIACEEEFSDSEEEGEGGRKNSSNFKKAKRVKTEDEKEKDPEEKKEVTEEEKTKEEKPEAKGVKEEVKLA

[10] = system: Lewis lung carcinoma cell line; test: Cytotoxicity against mouse LL/2 cells at 0.8 uM after 72 hrs in presence of paclitaxel by crystal violet staining-based assay relative to control; type: functional, cell-based
[11] = target: T1, Protein deacetylase HDAC6 (Mus musculus); test: Inhibition of HDAC6 in mouse LL/2 cells assessed as reduction in PD-L1 expression at 2 to 5 uM in presence of paclitaxel after 24 hrs by Western blot analysis; type: cell-based
[12] = system: Lewis lung carcinoma cell line; test: Decrease in PD-L1 expression in mouse LL/2 cells at 10 uM after 24 hrs by Western blot analysis
[13] = system: Lewis lung carcinoma cell line; test: Antitumor activity against mouse LL/2 cells implanted in C57BL/6 mouse assessed as tumor growth inhibition at 10 mg/kg, ip qd administered for 5 days; type: functional, organism-based
[14] = target: T1, Protein deacetylase HDAC6 (Mus musculus); test: Inhibition of HDAC6 in mouse LL/2 cells assessed as reduction in PD-L1 expression at 10 uM after 24 hrs by Western blot analysis; type: cell-based

Structure (SMILES) | Ratio IC50 (Homo sapiens) | further results
O=C(NO)c1ccc(Cn2c(=O)n(CCc3ccccc3)c(=O)c3ccc(F)cc32)cc1 | 1180 | 
O=C(NO)c1ccc(Cn2c(=O)n(CCc3ccccc3)c(=O)c3ccc(O)cc32)cc1 | 259 | 
O=C(NO)c1ccc(Cn2c(=O)n(CCc3ccccc3)c(=O)c3cc(Cl)ccc32)cc1 | 539 | 
O=C(NO)c1cccc(Cn2c(=O)n(CCc3ccccc3)c(=O)c3ccccc32)c1 | > 2 | 
O=C(NO)c1ccc(Cn2c(=O)n(CCc3ccccc3)c(=O)c3ccc(C(F)(F)F)cc32)cc1 | 13 | 
O=C(NO)c1ccc(Cn2c(=O)n(CCc3cccc(C(F)(F)F)c3)c(=O)c3ccccc32)cc1 | 529 | Activity [1]: Active
O=C(NO)c1ccc(Cn2c(=O)n(CCc3ccccc3)c(=O)c3ccc(C4CC4)cc32)cc1 | 86 | 
COc1ccc2c(=O)n(CCc3ccccc3)c(=O)n(Cc3ccc(C(=O)NO)cc3)c2c1 | 235 | 
O=C(NO)c1ccc(Cn2c(=O)n(CCc3ccccc3)c(=O)c3ccccc32)s1 | 1150 | 
O=C(NO)c1cc(Cn2c(=O)n(CCc3ccccc3)c(=O)c3ccccc32)cs1 | > 8 | 
O=C(NO)c1ccc(Cn2c(=O)n(CCc3ccccc3)c(=O)c3ccccc32)cc1 | 2790 | Activity [2]: Active; inhibition [3]: Active; fold change (FC) [4]: 74.7; Activity [5]: Active; TGI [6]: inactive; fold change (FC) [7]: 42.7; inhibition [8]: Active; Activity [1]: Active; inhibition [9]: inactive; Activity [10]: Active; inhibition [11]: Active
O=C(NO)c1ccc(Cn2c(=O)n(CCc3ccccc3)c(=O)c3cc(F)ccc32)cc1 | 235 | 
O=C(NO)c1ccc(Cn2c(=O)n(CCc3ccccc3)c(=O)c3ccsc32)cc1 | 443 | 
O=C(NO)c1ccc(Cn2c(=O)n(CCc3cccc(F)c3)c(=O)c3ccccc32)cc1 | 1320 | 
O=C(NO)c1ccc(Cn2c(=O)n(CCc3ccccc3)c(=O)c3cccnc32)cc1 | 384 | 
CC(=O)O[C@H]1C(=O)[C@@]2(C)[C@H]([C@H](OC(=O)c3ccccc3)[C@]3(O)C[C@H](OC(=O)[C@H](O)[C@@H](NC(=O)c4ccccc4)c4ccccc4)C(C)=C1C3(C)C)[C@]1(OC(C)=O)CO[C@@H]1C[C@@H]2O |  | Activity [12]: Active; TGI [13]: inactive
O=C(NO)c1ccc(Cn2c(=O)n(CCc3ccc(O)cc3)c(=O)c3ccccc32)cc1 | 1820 | 
O=C(NO)c1ccc(Cn2c(=O)n(CCc3ccc(F)cc3)c(=O)c3ccccc32)cc1 | 470 | 
Cc1ccc2c(=O)n(CCc3ccccc3)c(=O)n(Cc3ccc(C(=O)NO)cc3)c2c1 | 64 | 
COc1ccc(CCn2c(=O)c3ccccc3n(Cc3ccc(C(=O)NO)cc3)c2=O)cc1 | 369 | 
O=C(NO)c1ccc(Cn2c(=O)n(CCc3ccccc3)c(=O)c3ccc(Cl)cc32)cc1 | 434 | 
O=C(CCCCCCC(=O)Nc1ccccc1)NO |  | inhibition [14]: inactive
